Screening data: PubChem, Sanford-Burnham Center for Chemical Genomics
In the library only some 0.77% were active in any assay of this set; here they are far more common.
mIAP activ – mouse IAP activation. hit rate 0.24% among 330,000. activation factor at 10 µM. AID 2805. muIAP, CDP-Star luminescence, 30 min; hits give high values; 1 = vehicle-only enzyme signal, 0 = enzyme-free wells;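 active = activation factor of at least 2 at 20 µM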
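Assay system: mouse IAP enzyme; reagent: chemiluminescent substrate CDP-Star; dosing: test compounds delivered from DMSO solution; schedule: 30 min at room temperature; measured by: luminescence from enzymatic CDP-Star hydrolysis; controls: DMSO-only wells and no-enzyme negative control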
mIAP inh – mouse IAP inhibition; purified mouse IAP, CDP-Star luminescence, 30 min; inhibition, % at 10 µM; hit rate 0.2% among 330,000;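 active = inhibition of at least 40% at 10 µM in the primary screen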;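 note: plate controls were DMSO with enzyme for no effect and no enzyme wells for full effect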
hIAP activ – human IAP activation; purified human IAP, CDP-Star luminescence, 30 min; hits give high values; 1 = vehicle-only enzyme, 0 = enzyme-free background; activation factor at 10 µM; hit rate 0.16% among 330,000;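 active = activation factor of the enzyme at least 2-fold when tested at 20 µM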
Target sequence (P09923 whole entry, looked up): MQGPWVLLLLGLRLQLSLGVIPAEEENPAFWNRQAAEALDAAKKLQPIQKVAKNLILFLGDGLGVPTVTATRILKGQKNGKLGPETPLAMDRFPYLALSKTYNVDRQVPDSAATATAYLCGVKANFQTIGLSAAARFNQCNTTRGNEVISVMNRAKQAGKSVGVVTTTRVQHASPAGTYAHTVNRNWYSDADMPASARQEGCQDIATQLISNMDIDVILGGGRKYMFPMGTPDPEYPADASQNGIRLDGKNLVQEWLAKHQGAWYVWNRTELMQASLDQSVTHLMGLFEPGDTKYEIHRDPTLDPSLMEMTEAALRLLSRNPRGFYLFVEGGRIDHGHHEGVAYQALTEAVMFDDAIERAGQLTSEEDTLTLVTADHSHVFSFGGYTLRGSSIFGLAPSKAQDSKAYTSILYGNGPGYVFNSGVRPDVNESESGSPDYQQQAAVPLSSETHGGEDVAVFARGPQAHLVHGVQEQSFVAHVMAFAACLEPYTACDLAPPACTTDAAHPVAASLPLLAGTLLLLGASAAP
bIAP act – increases bovine intestinal alkaline phosphatase activity; purified bovine IAP, CDP-star luminescence, 30 min; hits give high values; fold of DMSO-control signal, blank-subtracted; hit rate 0.17% among 200,000; activation factor at 20 µM;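 active = activation factor of 2 or more at 20 µM, a signal rise over negative controls twice the positive control's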
hIAP block – blocks human intestinal alkaline phosphatase | purified IAP, CDP-Star luminescence, 30 min | inhibition, % at 10 µM | hit rate 0.12% among 330,000;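 active = inhibition reaching a set limit with compound at 10 µM in the primary screen, cut at about 35% in these data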;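 note: plate controls were DMSO wells with enzyme for no effect and no-enzyme buffer wells for full effect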
bIAP inhibitor – blocks bovine intestinal alkaline phosphatase activity; purified bovine IAP, CDP-star luminescence, 30 min; inhibition, % at 20 µM; 190,000 tested, under 10 active; AID 1019;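 active = over 50% inhibition of intestinal alkaline phosphatase at 20 µM in the single-dose screen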
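Assay system: bovine IAP enzyme; medium: DEA buffer 100 mM, pH 9.8, with MgCl2 1.0 mM, ZnCl2 0.02 mM; doses: 20 µM single dose; incubation: enzyme reaction for 30 min at room temperature; detection: CDP-star luminescence signal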
mIAP inh confirm – mouse IAP inhibition confirmation; purified mouse IAP, CDP-Star luminescence, 30 min; shares compounds with mIAP inh; AID 434971; hit rate 4.7% among 11,000; inhibition, % at 10 µM;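 active = inhibition of at least 40% at 10 µM in either of the two replicates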;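 note: plate controls were DMSO wells with enzyme for no effect and buffer wells lacking enzyme for full effect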
* hit, by the source's call; i = inactive; nt = no result given.

SMILES	mIAP activ	mIAP inh	hIAP activ	bIAP act	hIAP block	bIAP inhibitor	mIAP inh confirm
CCCCNC(=O)NNC(=O)c1ccco1	1.07	-7.2	1.05	1.1	-5.0	-9.3	nt
O=C(Nc1cccc(S(=O)(=O)N2CCCCC2)c1)Nc1ccc(Cl)cc1Cl	5.41*	-441.4	0.871	1.1	12.9	-5.5	-340.6
COc1ccc(/C=N/N2C(=O)CSC2=S)cc1	0.531	46.9*	1.03	1.2	-3.1	-16.0	59.9*
COCCNC(=S)Nc1ccc(S(=O)(=O)Nc2ncccn2)cc1	0.893	10.7	0.915	1.1	8.5	-8.7	nt
C/C(=N\NC(=O)c1cc(O)cc(O)c1)c1ccc(NC(=O)Cc2ccccc2)cc1	0.495	50.5*	1.03	nt	-3.0	nt	56.8*
Cc1cccnc1Nc1nc(-c2ccc(O)c(O)c2)cs1	0.46	54.0*	0.915	0.6	8.5	44.4	67.8*
O=c1ccc2cc3c([nH]c4ccc(Br)cc43)oc-2c1O	0.524	47.6*	0.748	1	25.2	1.6	44.1*
COc1ccccc1NC(=O)CCNS(=O)(=O)c1ccc2[nH]c(=O)oc2c1	0.587	41.3*	1.21	nt	-21.0	nt	73.5*
O=C1/C(=C/c2ccco2)SC(=S)N1C1CCS(=O)(=O)C1 (stereo not drawn)	0.328	67.2*	1.31	1.2	-31.1	-21.9	70.8*
O=C(O)c1ccc(N=Nc2c(O)[nH]c3ccc(Br)cc23)cc1	0.891	10.9	0.914	nt	8.6	nt	nt
O=C(Nc1ccc(Br)cc1)NC1CCCCCCC1	4.99*	-399.2	1.06	nt	-5.7	nt	-174.1
CC(=O)Nc1ccc(S(=O)(=O)Nc2ccccn2)cc1	0.913	8.7	1.09	1	-9.2	3.7	nt
O=C(O)/C=C\c1cc2c(cc1[N+](=O)[O-])OCO2	0.585	41.5*	1.16	nt	-15.9	nt	45.4*
O=C(CSc1nc2nn(-c3ccccc3)c(=O)c-2c2n1CCCCC2)c1ccc(O)c(O)c1	0.244	75.6*	0.757	nt	24.3	nt	80.9*
COc1cc(/C=C2/SC(=Nc3ccc(O)cc3)NC2=O)cc(OC)c1O	0.875	12.5	0.808	0.9	19.2	12.5	nt
Cc1cc(C)c(C)c(C(=O)CSc2nnc(-c3ccc4[nH]c(C)c(C)c4c3)o2)c1C	1.1	-9.8	0.94	1	6.0	2.4	nt
CC1(C)OC(=O)C(=Cc2ccc(-c3ccc(S(N)(=O)=O)cc3)o2)C(=O)O1	0.361	63.9*	0.987	1.2	1.3	-15.7	78.8*
CN1/C(=C\C(=O)COC(=O)c2ccc(O)c(O)c2)C(C)(C)c2ccccc21	0.95	5.0	0.858	1	14.2	0.5	nt
CC(OC(=O)c1ccc(-n2cnnn2)cc1)C(=O)Nc1ccc(F)c(F)c1F (stereo not drawn)	0.994	0.6	0.917	nt	8.3	nt	nt
CCOC(=O)C1=C(C)N=c2s/c(=C\c3ccc(O)c([N+](=O)[O-])c3)c(=O)n2C1c1ccccc1OC (stereo not drawn)	0.727	27.3	0.757	nt	24.3	nt	nt
O=C(O)C1Nc2c(O)cc(Cl)c([N+](=O)[O-])c2C2C=CCC12 (stereo not drawn)	0.248	75.2*	1.1	0.8	-9.6	16.9	79.3*
Cc1ccc(NC(=O)CCNS(=O)(=O)c2ccc3[nH]c(=O)oc3c2)c(C)c1	0.698	30.2	1.05	nt	-5.1	nt	nt
Cc1cc(C)c(S(=O)(=O)Nc2ccc(O)c(Sc3ncn[nH]3)c2)cc1C	0.209	79.1*	1.03	nt	-3.3	nt	86.5*
O=C(CCCc1ccccc1)Nc1ccnn1C1CCN(Cc2ccccc2F)CC1	1.39	-39.0	1.89	nt	-88.8	nt	nt
Brc1ccc2[nH]c3c(NCc4ccccn4)ncnc3c2c1	1.22	-22.0	1.23	nt	-22.7	nt	nt
SMILES	mIAP activ	mIAP inh	hIAP activ	bIAP act	hIAP block	bIAP inhibitor	mIAP inh confirm
Cc1nnc(SCC(=O)NCc2ccccc2)n1-c1ccccc1	1.08	-7.9	1	0.9	-0.2	5.7	nt
Cc1occc1C(=O)N1CCC2(CCCN(Cc3ccc(F)c(F)c3)C2)C1 (stereo not drawn)	1.03	-2.7	1.07	nt	-7.2	nt	nt
CC(=O)Nc1c2c(nn1-c1ccc(F)cc1)CSC2	0.949	5.1	0.927	nt	7.3	nt	nt
O=C(NCc1ccccc1)Nc1cccc2ccccc12	1.65	-64.9	1.1	1.1	-10.1	-8.2	nt
COC(=O)c1sc2nc(-c3ccco3)ccc2c1N	0.479	52.1*	0.945	1	5.5	2.8	53.2*
COc1cccc(C(O)c2nc3ccccc3n2C(C)C)c1OC (stereo not drawn)	1.04	-4.5	1.25	nt	-24.8	nt	nt
Cc1ccc(CNC(=O)c2cc(-c3cc(C)cc(C)c3O)n[nH]2)cc1	1.21	-20.7	1.9	nt	-90.0	nt	nt
COc1ccc(Br)cc1/C=c1\sc2nc(-c3ccco3)nn2c1=O	0.399	60.1*	1.03	0.9	-2.7	5.3	70.1*
COc1ccc(/C=N/N2C(=O)CSC2=S)cc1Br	0.775	22.5	1.13	nt	-12.7	nt	nt
O=C(CSc1ncn[nH]1)CSc1ncn[nH]1	0.541	45.9*	1.35	1.3	-35.1	-32.9	48.3*
COc1ccc(NC(=O)Nc2ccc(F)c(Cl)c2)cc1	1.89	-88.9	0.91	1	8.9	2.6	nt
O=C(O)c1ccccc1-c1ccc(/C=c2\sc3nc4cc(Br)cnc4n3c2=O)o1	0.218	78.2*	0.998	1	0.2	2.1	74.6*
S=C(Nc1ccc(Cl)cc1)NC1CCCCC1	1.81	-81.2	0.909	nt	9.1	nt	nt
CCc1cc(C(=O)c2ccc(OC)cc2)c(NC(=O)CC(C)(C)CC(=O)O)s1	0.984	1.6	1.04	nt	-3.7	nt	nt
C#CCOCCOCCOCCNc1nc(N2CCN(C(=O)CCCCCCCCCCNC(=O)[C@@H](CCSC)n3cc(CCO)nn3)CC2)nc(N2CCN(C(=O)CCCCCCCCCCNC(=O)[C@H]([C@@H](C)CC)n3cc(CCCCCN)nn3)CC2)n1	3.5*	-249.7	0.966	nt	3.4	nt	i
Cc1c2cc(O)c(=O)cc-2oc2cc(O)c(O)cc12	0.27	73.0*	0.746	0.4	25.4	nt	85.6*
CC(C)CNC(=S)NC1CC2CCCC(C1)N2Cc1ccco1 (stereo not drawn)	1.26	-26.0	1.16	1	-16.3	4.6	nt
Cc1ccc(C(=O)c2cn[nH]c2-c2cc(Cl)ccc2O)cc1	0.97	3.0	1.07	1.5	-6.9	-51.1	nt
CC(C)NC(=O)Nc1ccc2c(c1)C(=O)N([C@H](C)CO)C[C@H](C)[C@@H](CN(C)C(=O)NC1CCCCC1)O2	1.08	-8.0	0.999	nt	0.1	nt	nt
O=c1oc(-c2ccccc2)cc(Cl)c1Cl	1.13	-13.1	0.992	nt	0.8	nt	nt
CCOc1ccc(C(=O)COC(=O)CNC(=O)C2CCCCC2)cc1	1.02	-2.5	1.02	nt	-1.7	nt	nt
O=C(CSc1nnc(-c2ccco2)c(-c2ccco2)n1)c1ccccc1	0.504	49.6*	1.19	1	-19.0	2.5	50.6*
Cc1ccc(NC(=S)NC2CCSc3ccccc32)cc1C (stereo not drawn)	4.75*	-374.7	1.35	nt	-34.7	nt	-171.5
CCCN1C2CCCC1CC(NC(=S)Nc1cccc(C)c1C)C2 (stereo not drawn)	1.07	-6.9	1.17	nt	-17.1	nt	nt
